Measured values from ChEMBL document CHEMBL1275293, “Aqua mediated synthesis of 2-amino-6-benzothiazol-2-ylsulfanyl-chromenes and its in vitro study, explanation of the structure-activity relationships (SARs) as antibacterial agent” (2010).
Values after ≈ are worked out from the molar mass of the structure shown.

Tests used:
Assay type in all cases: functional
Staphylococcus aureus = test: Antimicrobial activity against Staphylococcus aureus by broth microdilution method
In short: (§1)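 Broth microdilution MIC following the NCCLS standard protocol, run in 96-well plates with 0.2 ml Mueller Hinton broth per well. Compounds were serially doubled from 0.5 to […] μg/ml, with ampicillin as reference. Inoculum was set to McFarland 0.5 turbidity, then diluted to about 5 × 10^5 cfu/ml per well. Plates included broth+inoculum and broth-only controls and were incubated overnight at 37 °C.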

Pseudomonas aeruginosa = test: Antimicrobial activity against Pseudomonas aeruginosa by broth microdilution method; in short: as §1
[1] = system: Staphylococcus epidermidis; test: Antimicrobial activity against Staphylococcus epidermidis by broth microdilution method; in short: as §1
Escherichia coli = test: Antimicrobial activity against Escherichia coli by broth microdilution method; in short: as §1

Row | Compound | MIC (Staphylococcus aureus) | MIC (Pseudomonas aeruginosa) | MIC [1] | MIC (Escherichia coli)
1 | N#CC1=C(N)Oc2ccc(Sc3nc4ccccc4s3)cc2C1c1cc2ccccc2nc1Cl (stereo not given) | 16 µg/mL (≈ 32.1 µM) | 16 µg/mL (≈ 32.1 µM) | 64 µg/mL (≈ 128 µM) | 16 µg/mL (≈ 32.1 µM)
2 | CCOC(=O)C1=C(N)Oc2ccc(Sc3nc4ccccc4[nH]3)cc2C1c1ccc(Cl)cc1 (stereo not given) | 32 µg/mL (≈ 66.9 µM) | 8 µg/mL (≈ 16.7 µM) | 64 µg/mL (≈ 134 µM) | 64 µg/mL (≈ 134 µM)
3 | CCOC(=O)C1=C(N)Oc2ccc(Sc3nc4cc(OC)ccc4[nH]3)cc2C1c1cccs1 (stereo not given) | 125 µg/mL (≈ 261 µM) | 125 µg/mL (≈ 261 µM) | 125 µg/mL (≈ 261 µM) | 125 µg/mL (≈ 261 µM)
4 | N#CC1=C(N)Oc2ccc(Sc3nc4ccccc4s3)cc2C1c1ccc(Cl)cc1 (stereo not given) | 4 µg/mL (≈ 8.93 µM) | 16 µg/mL (≈ 35.7 µM) | 32 µg/mL (≈ 71.4 µM) | 32 µg/mL (≈ 71.4 µM)
5 | CCOC(=O)C1=C(N)Oc2ccc(Sc3nc4cc(OC)ccc4[nH]3)cc2C1c1ccc(Cl)cc1 (stereo not given) | 32 µg/mL (≈ 63 µM) | 64 µg/mL (≈ 126 µM) | 64 µg/mL (≈ 126 µM) | 64 µg/mL (≈ 126 µM)
6 | N#CC1=C(N)Oc2ccc(Sc3nc4ccccc4s3)cc2C1c1ccccc1 (stereo not given) | 4 µg/mL (≈ 9.67 µM) | 32 µg/mL (≈ 77.4 µM) | 8 µg/mL (≈ 19.3 µM) | 16 µg/mL (≈ 38.7 µM)
7 | COc1ccc(C2C(C#N)=C(N)Oc3ccc(Sc4nc5ccccc5s4)cc32)cc1 (stereo not given) | 8 µg/mL (≈ 18 µM) | 2 µg/mL (≈ 4.51 µM) | 16 µg/mL (≈ 36.1 µM) | 32 µg/mL (≈ 72.1 µM)
8 | COc1ccc2[nH]c(Sc3ccc4c(c3)C(c3ccc([N+](=O)[O-])cc3)C(C#N)=C(N)O4)nc2c1 (stereo not given) | 16 µg/mL (≈ 33.9 µM) | 8 µg/mL (≈ 17 µM) | 16 µg/mL (≈ 33.9 µM) | 16 µg/mL (≈ 33.9 µM)
9 | COc1ccc2[nH]c(Sc3ccc4c(c3)C(c3cccs3)C(C#N)=C(N)O4)nc2c1 (stereo not given) | 250 µg/mL (≈ 578 µM) | 125 µg/mL (≈ 289 µM) | 250 µg/mL (≈ 578 µM) | 125 µg/mL (≈ 289 µM)
10 | CCOC(=O)C1=C(N)Oc2ccc(Sc3nc4ccccc4[nH]3)cc2C1c1cccs1 (stereo not given) | 125 µg/mL (≈ 278 µM) | 125 µg/mL (≈ 278 µM) | 125 µg/mL (≈ 278 µM) | 125 µg/mL (≈ 278 µM)
11 | N#CC1=C(N)Oc2ccc(Sc3nc4ccccc4[nH]3)cc2C1c1ccc(Cl)cc1 (stereo not given) | 16 µg/mL (≈ 37.1 µM) | 16 µg/mL (≈ 37.1 µM) | 16 µg/mL (≈ 37.1 µM) | 16 µg/mL (≈ 37.1 µM)
12 | N#CC1=C(N)Oc2ccc(Sc3nc4ccccc4s3)cc2C1c1ccc2c(c1)OCO2 (stereo not given) | 8 µg/mL (≈ 17.5 µM) | 8 µg/mL (≈ 17.5 µM) | 4 µg/mL (≈ 8.74 µM) | 1 µg/mL (≈ 2.19 µM)
13 | N#CC1=C(N)Oc2ccc(Sc3nc4ccccc4s3)cc2C1c1ccc2ccccc2c1 (stereo not given) | 16 µg/mL (≈ 34.5 µM) | 8 µg/mL (≈ 17.3 µM) | 32 µg/mL (≈ 69 µM) | 16 µg/mL (≈ 34.5 µM)
14 | CCOC(=O)C1=C(N)Oc2ccc(Sc3nc4ccccc4[nH]3)cc2C1c1cccc([N+](=O)[O-])c1 (stereo not given) | 64 µg/mL (≈ 131 µM) | 32 µg/mL (≈ 65.5 µM) | 64 µg/mL (≈ 131 µM) | 32 µg/mL (≈ 65.5 µM)
15 | CCOC(=O)C1=C(N)Oc2ccc(Sc3nc4ccccc4[nH]3)cc2C1c1ccc([N+](=O)[O-])cc1 (stereo not given) | 16 µg/mL (≈ 32.8 µM) | 8 µg/mL (≈ 16.4 µM) | 32 µg/mL (≈ 65.5 µM) | 16 µg/mL (≈ 32.8 µM)
16 | CCOC(=O)C1=C(N)Oc2ccc(Sc3nc4cc(OC)ccc4[nH]3)cc2C1c1ccc([N+](=O)[O-])cc1 (stereo not given) | 64 µg/mL (≈ 123 µM) | 32 µg/mL (≈ 61.7 µM) | 64 µg/mL (≈ 123 µM) | 64 µg/mL (≈ 123 µM)
17 | CCOC(=O)C1=C(N)Oc2ccc(Sc3nc4cc(OC)ccc4[nH]3)cc2C1c1cccc([N+](=O)[O-])c1 (stereo not given) | 125 µg/mL (≈ 241 µM) | 125 µg/mL (≈ 241 µM) | 125 µg/mL (≈ 241 µM) | 125 µg/mL (≈ 241 µM)
18 | N#CC1=C(N)Oc2ccc(Sc3nc4ccccc4s3)cc2C1c1cccs1 (stereo not given) | 2 µg/mL (≈ 4.77 µM) | 32 µg/mL (≈ 76.3 µM) | 64 µg/mL (≈ 153 µM) | 2 µg/mL (≈ 4.77 µM)
19 | N#CC1=C(N)Oc2ccc(Sc3nc4ccccc4s3)cc2C1c1c[nH]c2ccccc12 (stereo not given) | 2 µg/mL (≈ 4.42 µM) | 16 µg/mL (≈ 35.4 µM) | 32 µg/mL (≈ 70.7 µM) | 0.5 µg/mL (≈ 1.1 µM)
20 | CCOC(=O)C1=C(N)Oc2ccc(Sc3nc4cc(OC)ccc4[nH]3)cc2C1c1ccc2c(c1)OCO2 (stereo not given) | 125 µg/mL (≈ 242 µM) | 125 µg/mL (≈ 242 µM) | 125 µg/mL (≈ 242 µM) | 125 µg/mL (≈ 242 µM)
